The text below walks through data of ChEMBL document CHEMBL4422684, “Identification of novel lysine demethylase 5-selective inhibitors by inhibitor-based fragment merging strategy” (Bioorg Med Chem, 2019).

Test [1] deals with Lysine-specific demethylase 5B (Homo sapiens, UniProt Q9UGL1). Nature of the test: Inhibition of human N-terminal FLAG/His-tagged KDM5B (2 to 751 residues) expressed in baculovirus infected Sf9 insect cells using H3(1-21)K4(Me3)-GGK(Biotin)/2-OG as substrate measured after 1 hr by Alphalisa assay. Summed up: (§1)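 AlphaLISA demethylase assay in 50 mM HEPES pH 7.5, 0.1% BSA, 0.01% Tween 20 with DMSO. Enzyme and inhibitor combined, then peptide plus 2-OG (50 µM), Fe(II) (5 µM) and ascorbate (100 µM) in the added mix; 1 h at room temperature with shaking.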

In test [2] the target is T1, Lysine-specific demethylase 5A (Homo sapiens, UniProt P29375). Nature of the test: Inhibition of human C-terminal FLAG-tagged KDM5A (1 to 1090 residues) expressed in baculovirus infected Sf9 insect cells at 1 uM using H3(1-21)K4(Me3)-GGK(Biotin)/2-OG as substrate measured after 1 hr by Alphalisa assay relative to control. The gist of the method:
as §1

Test [3] has as its target T1, Lysine-specific demethylase 5A. Nature of the test: Inhibition of human C-terminal FLAG-tagged KDM5A (1 to 1090 residues) expressed in baculovirus infected Sf9 insect cells using H3(1-21)K4(Me3)-GGK(Biotin)/2-OG as substrate measured after 1 hr by Alphalisa assay. The gist of the method:
as §1

In test [4] the target is T2, Lysine-specific demethylase 3A (Homo sapiens) (UniProt Q9Y4C1).
T2 sequence (whole entry): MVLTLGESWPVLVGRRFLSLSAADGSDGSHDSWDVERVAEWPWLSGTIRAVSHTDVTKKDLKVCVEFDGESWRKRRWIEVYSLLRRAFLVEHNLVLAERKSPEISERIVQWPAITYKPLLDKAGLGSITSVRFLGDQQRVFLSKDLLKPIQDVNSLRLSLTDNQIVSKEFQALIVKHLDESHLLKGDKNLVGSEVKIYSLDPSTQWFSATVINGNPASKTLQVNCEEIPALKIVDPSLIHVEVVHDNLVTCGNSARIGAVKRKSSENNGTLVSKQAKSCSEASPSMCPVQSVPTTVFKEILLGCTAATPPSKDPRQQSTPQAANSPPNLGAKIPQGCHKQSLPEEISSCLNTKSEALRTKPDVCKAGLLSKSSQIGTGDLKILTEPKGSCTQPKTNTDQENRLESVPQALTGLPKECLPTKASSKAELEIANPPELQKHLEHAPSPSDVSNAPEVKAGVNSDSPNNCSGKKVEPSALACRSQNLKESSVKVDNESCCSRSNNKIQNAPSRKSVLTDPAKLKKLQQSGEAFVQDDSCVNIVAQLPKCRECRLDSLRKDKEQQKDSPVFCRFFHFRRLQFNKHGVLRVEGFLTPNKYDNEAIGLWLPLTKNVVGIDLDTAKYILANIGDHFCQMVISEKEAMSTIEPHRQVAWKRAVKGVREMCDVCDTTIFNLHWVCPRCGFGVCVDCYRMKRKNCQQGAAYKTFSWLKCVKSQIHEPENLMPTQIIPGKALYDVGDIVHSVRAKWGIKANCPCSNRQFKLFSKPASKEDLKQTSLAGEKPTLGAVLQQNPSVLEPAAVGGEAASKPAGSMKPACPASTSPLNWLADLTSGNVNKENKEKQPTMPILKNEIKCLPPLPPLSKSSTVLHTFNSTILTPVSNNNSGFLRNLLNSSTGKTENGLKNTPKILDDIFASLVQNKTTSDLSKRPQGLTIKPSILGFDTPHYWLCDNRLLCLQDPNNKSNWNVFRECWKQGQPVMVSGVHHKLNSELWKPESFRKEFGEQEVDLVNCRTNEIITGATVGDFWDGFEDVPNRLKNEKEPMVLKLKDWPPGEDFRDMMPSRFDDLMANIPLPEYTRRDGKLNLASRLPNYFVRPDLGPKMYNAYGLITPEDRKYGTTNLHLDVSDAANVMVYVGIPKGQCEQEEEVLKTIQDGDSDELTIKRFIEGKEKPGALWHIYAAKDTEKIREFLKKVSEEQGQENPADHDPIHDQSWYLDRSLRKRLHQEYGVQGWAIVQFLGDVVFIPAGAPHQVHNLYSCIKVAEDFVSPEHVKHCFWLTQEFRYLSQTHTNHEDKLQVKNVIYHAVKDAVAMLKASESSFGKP
Put plainly: Inhibition of human N-terminal FLAG-tagged KDM3A (2 to 1321 residues) expressed in baculovirus infected Sf9 insect cells at 50 uM using H3(1-21)K9(Me1)-GGK(Biotin)/2-OG as substrate measured after 1 hr by Alphalisa assay relative to control. Summed up: as §1

Test [5] deals with Lysine-specific demethylase 5C (Homo sapiens, UniProt P41229). Put plainly: Inhibition of full-length human N-terminal FLAG/His-tagged KDM5C (2 to 1560 residues) expressed in baculovirus infected Sf9 insect cells using H3(1-21)K4(Me3)-GGK(Biotin)/2-OG as substrate measured after 1 hr by Alphalisa assay. Summed up: as §1
In a further test the test system is A549. Nature of the test: Growth inhibition of human A549 cells after 72 hrs by Alamar blue staining based fluorescence assay. Format: functional. Conditions: A549, 72 h. Summed up:
(§2)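 A549 or MDA-MB-231 cells seeded at 2 × 10^3 per well, left 24 h at 37 °C, then given compounds in medium for 72 h at 37 °C, 5% CO2. AlamarBlue added for a further 3 h at 37 °C; fluorescence read at ex 540/em 590 nm and % growth calculated from it. A549 in RPMI1640/10% FBS; MDA-MB-231 in L-15 with 2 mM glutamine/10% FBS.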

A further test concerns MDA-MB-231. Put plainly: Growth inhibition of human MDA-MB-231 cells at 50 uM after 72 hrs by Alamar blue staining based fluorescence assay. Type of test: functional, cell-based. The gist of the method:
as §2

pIC50: −log10 of the molar value. The source made the active and inactive calls. The rule behind the calls is not given here.

Lysine-specific demethylase 5B, sequence (Q9UGL1 whole entry, the tested form may be a part): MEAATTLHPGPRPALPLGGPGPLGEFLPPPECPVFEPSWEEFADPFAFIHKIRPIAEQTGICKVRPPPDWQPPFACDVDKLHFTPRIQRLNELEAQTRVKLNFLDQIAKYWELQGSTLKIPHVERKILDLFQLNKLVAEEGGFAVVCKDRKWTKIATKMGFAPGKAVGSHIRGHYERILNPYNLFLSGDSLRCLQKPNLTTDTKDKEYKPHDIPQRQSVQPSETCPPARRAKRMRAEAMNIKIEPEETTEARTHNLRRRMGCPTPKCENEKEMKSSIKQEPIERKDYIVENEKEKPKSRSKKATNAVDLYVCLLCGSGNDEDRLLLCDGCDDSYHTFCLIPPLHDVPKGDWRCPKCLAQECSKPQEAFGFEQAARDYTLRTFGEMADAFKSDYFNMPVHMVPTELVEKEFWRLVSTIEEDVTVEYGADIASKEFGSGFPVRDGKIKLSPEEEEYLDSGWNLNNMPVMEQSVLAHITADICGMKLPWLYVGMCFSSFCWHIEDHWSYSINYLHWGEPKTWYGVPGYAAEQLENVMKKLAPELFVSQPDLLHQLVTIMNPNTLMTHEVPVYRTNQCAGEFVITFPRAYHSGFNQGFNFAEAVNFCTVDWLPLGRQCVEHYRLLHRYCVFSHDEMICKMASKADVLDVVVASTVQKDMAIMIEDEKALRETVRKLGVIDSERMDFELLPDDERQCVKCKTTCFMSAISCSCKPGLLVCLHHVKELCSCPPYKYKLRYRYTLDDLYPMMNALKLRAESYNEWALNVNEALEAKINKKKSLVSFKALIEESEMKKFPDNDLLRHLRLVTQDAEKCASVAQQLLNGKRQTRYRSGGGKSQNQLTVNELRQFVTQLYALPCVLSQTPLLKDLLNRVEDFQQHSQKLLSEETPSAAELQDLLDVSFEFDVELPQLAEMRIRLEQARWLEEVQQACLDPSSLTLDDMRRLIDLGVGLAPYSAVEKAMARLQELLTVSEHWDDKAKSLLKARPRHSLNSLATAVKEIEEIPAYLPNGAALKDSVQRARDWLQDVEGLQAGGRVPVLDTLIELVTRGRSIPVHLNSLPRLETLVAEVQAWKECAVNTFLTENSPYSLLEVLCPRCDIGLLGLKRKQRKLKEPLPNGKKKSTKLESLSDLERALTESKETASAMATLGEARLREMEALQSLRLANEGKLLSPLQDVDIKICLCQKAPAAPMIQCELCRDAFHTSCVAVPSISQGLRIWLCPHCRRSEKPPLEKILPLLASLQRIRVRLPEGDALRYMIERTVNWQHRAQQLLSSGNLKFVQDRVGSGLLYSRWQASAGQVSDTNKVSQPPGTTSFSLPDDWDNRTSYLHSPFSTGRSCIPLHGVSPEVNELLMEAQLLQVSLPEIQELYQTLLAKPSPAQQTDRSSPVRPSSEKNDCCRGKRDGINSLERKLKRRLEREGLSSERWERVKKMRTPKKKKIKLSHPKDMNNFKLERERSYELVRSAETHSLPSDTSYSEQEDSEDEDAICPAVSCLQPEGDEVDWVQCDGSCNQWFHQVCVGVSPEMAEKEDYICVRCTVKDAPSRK
Lysine-specific demethylase 5C, sequence (P41229 whole entry, the tested form may be a part): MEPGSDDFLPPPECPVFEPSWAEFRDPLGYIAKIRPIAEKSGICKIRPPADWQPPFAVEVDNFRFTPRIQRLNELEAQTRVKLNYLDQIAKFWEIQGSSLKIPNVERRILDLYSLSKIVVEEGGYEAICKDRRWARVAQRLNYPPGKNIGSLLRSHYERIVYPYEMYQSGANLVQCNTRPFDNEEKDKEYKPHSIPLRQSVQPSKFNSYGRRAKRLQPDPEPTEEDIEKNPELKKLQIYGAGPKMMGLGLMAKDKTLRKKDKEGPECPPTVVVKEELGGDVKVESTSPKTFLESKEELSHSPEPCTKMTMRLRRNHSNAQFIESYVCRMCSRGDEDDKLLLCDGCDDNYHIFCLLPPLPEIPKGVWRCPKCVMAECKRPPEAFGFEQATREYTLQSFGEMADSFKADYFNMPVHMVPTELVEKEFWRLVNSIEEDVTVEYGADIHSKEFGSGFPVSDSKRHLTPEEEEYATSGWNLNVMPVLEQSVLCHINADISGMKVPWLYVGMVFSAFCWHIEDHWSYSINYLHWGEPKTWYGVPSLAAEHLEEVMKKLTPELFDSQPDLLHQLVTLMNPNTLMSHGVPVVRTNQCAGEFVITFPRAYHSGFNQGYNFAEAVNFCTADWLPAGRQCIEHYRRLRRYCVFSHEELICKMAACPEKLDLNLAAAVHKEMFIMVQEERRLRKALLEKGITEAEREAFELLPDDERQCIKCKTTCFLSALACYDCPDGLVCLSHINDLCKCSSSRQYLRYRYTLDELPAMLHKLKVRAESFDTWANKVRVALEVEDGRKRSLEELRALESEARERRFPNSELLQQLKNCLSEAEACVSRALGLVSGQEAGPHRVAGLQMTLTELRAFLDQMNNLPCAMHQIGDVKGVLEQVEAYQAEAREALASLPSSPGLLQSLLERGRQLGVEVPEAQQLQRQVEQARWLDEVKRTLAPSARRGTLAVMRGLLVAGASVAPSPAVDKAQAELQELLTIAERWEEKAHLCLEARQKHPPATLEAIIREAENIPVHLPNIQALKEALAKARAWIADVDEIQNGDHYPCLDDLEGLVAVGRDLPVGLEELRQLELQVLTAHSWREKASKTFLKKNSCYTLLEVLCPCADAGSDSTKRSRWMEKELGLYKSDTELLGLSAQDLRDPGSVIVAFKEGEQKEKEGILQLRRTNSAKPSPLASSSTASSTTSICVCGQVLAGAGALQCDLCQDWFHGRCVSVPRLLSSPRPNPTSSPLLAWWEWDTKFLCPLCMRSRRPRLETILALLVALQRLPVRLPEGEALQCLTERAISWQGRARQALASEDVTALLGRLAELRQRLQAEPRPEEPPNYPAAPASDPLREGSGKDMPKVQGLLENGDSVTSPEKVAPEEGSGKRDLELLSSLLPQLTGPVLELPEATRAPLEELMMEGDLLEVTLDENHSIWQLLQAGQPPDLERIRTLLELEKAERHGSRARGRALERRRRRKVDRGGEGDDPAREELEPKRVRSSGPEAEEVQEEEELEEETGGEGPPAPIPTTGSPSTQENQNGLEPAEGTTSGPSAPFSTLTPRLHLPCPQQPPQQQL
T1 sequence (P29375 whole entry, the tested form may be a part): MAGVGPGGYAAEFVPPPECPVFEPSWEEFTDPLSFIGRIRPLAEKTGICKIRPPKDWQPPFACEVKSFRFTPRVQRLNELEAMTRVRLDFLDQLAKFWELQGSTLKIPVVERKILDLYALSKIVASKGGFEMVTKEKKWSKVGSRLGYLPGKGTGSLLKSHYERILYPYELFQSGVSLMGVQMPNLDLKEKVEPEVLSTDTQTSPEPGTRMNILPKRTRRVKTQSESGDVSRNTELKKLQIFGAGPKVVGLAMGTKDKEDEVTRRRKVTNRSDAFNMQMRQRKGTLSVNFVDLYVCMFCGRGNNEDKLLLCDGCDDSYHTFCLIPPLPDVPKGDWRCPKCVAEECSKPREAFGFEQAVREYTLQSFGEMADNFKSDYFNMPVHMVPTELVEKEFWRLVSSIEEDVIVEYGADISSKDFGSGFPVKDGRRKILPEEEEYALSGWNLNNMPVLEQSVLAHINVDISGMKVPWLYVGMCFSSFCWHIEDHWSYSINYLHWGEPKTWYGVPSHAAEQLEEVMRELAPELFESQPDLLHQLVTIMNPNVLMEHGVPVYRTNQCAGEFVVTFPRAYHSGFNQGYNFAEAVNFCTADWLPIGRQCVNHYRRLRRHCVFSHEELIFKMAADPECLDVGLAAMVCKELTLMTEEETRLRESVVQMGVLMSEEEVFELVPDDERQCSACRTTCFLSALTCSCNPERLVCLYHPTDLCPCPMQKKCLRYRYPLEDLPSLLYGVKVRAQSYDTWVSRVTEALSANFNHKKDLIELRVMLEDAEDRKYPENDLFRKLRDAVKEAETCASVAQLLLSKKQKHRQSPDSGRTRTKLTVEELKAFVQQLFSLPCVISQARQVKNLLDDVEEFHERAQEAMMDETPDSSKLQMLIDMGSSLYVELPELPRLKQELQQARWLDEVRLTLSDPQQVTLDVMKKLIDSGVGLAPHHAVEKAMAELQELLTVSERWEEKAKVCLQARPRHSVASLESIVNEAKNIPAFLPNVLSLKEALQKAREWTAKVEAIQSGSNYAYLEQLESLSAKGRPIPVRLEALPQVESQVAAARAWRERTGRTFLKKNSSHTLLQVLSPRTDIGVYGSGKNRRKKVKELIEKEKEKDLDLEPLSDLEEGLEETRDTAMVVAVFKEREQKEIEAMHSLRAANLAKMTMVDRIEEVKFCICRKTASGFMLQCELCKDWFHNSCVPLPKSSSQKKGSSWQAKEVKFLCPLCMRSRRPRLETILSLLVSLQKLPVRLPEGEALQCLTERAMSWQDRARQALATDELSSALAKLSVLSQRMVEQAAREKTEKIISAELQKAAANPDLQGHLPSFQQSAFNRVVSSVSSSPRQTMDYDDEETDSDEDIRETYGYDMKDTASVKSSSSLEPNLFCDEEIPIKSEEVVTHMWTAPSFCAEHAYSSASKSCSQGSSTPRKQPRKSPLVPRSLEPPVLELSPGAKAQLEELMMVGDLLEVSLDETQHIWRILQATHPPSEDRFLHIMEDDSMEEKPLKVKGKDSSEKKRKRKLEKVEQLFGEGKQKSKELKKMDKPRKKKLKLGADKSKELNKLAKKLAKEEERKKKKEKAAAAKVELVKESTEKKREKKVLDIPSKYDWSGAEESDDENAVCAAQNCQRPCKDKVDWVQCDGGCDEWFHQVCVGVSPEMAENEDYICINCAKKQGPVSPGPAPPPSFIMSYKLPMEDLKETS

With `CCCCCN(C)CCCCC(=O)N(O)CCC(=O)O`, the pIC50 in test [1] was 5.03; in test [3] it was 5.57; in test [5], 4.54. For the same compound, the inhibition in test [2] stood at 30.8%; in test [4], 30.1%.

`CC(C)c1c(-c2ccccc2)[nH]c2c(C#N)cnn2c1=O`: the pIC50 was 6.47 in test [1] and 5.52 in test [5]. Besides, the inhibition in test [2] is 68.9%; in test [4], 31.9%. In addition, the GI50 with A549 was greater than 50000 nM. In addition, in the test on MDA-MB-231, the “growth inhibition (GI)” value is “Active”.

As for `CCCCCCN(C)Cc1ccc(-c2[nH]c3c(C#N)cnn3c(=O)c2C(C)C)cc1`, the figures for the pIC50 in test [1], in test [3] and in test [5] were 7.29, 7.64 and 8.23, respectively. Further, the inhibition in test [2] is 97.9%; in test [4] it was 61.5%. The compound also displayed a GI50 in the test on A549 of 40000 nM. Further, the “growth inhibition (GI)” value in the test on MDA-MB-231 is “Active”.

With `CCCCCCN(C)CCc1ccc(-c2[nH]c3c(C#N)cnn3c(=O)c2C(C)C)cc1`, the pIC50 in test [1] was 8.87; in test [3], 8.36; in test [5], 8.20. The compound also came in with a GI50 in the test on A549 of 29600 nM. Further, in the test with MDA-MB-231, the “growth inhibition (GI)” value was “Active”.
